4 compounds from ChEMBL document CHEMBL2331076, “Pyridone alkaloids from a marine-derived fungus, Stagonosporopsis cucurbitacearum, and their activities against azole-resistant Candida albicans” (2013) can be followed below.

Converted amounts (≈) assume the structure as drawn.

Format in all cases: functional
The subject of one assay is Cryptococcus neoformans. The assay is described as follows: Antifungal activity against Cryptococcus neoformans MPU-B by CLSI M27-A2 microdilution method. An outline of the steps: (§1)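 Broth microdilution per CLSI M27-A2, run in triplicate. Panel: azole-resistant C. albicans J2-36 (resistant to fluconazole, itraconazole, voriconazole), azole-sensitive C. albicans J1-97, C. glabrata J-92, Cryptococcus neoformans MPU-B. Quality control was run on each testing day with reference strains, including C. albicans ATCC 90028.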

Assay [1] concerns Candida albicans. As to the kind of experiment: Antifungal activity against azole-resistant Candida albicans J2-36 by CLSI M27-A2 microdilution method. For orientation: In broth dilution the organism is exposed to a series of concentrations in liquid medium.
The test system of a further assay is Nakaseomyces glabratus. As to the kind of experiment: Antifungal activity against Candida glabrata J 92 by CLSI M27-A2 microdilution method. An outline of the steps:
as §1

The subject of assay [2] is Candida albicans. The assay is described as follows: Antifungal activity against azole-sensitive Candida albicans J1-97 by CLSI M27-A2 microdilution method. A digest of the protocol:
as §1

As to `C[C@@H]1CC[C@H]2[C@H](C(=O)c3c(O)c([C@]4(O)CCC(=O)[C@@H]5O[C@@H]54)cn(O)c3=O)[C@H](C)C=C[C@@H]2C1` [DIDYMELLAMIDE A], the MIC with Cryptococcus neoformans was found to be 1.6 µg/mL (≈ 3.61 µM); in the assay with Candida albicans [1] it was 3.1 µg/mL (≈ 6.99 µM); against Nakaseomyces glabratus, 3.1 µg/mL (≈ 6.99 µM); in the assay on Candida albicans [2], 3.1 µg/mL (≈ 6.99 µM).

As for `C[C@@H]1CC[C@H]2[C@H](C(=O)c3c(O)c(-c4ccc(O)cc4)c[nH]c3=O)[C@H](C)C=C[C@@H]2C1` [DIDYMELLAMIDE B], the MIC in the assay with Cryptococcus neoformans was 6.3 µg/mL (≈ 16 µM); in the assay with Candida albicans [1], > 25 µg/mL; in the assay with Nakaseomyces glabratus, > 25 µg/mL; against Candida albicans [2], > 25 µg/mL.

For the compound `C[C@@H]1CC[C@H]2[C@H](C(=O)c3c(O)c(C4(O)C=CC(=O)CC4)c[nH]c3=O)[C@H](C)C=C[C@@H]2C1` (stereo partly specified) [DIDYMELLAMIDE C], the minimal inhibitory concentration (MIC) against Cryptococcus neoformans, with Candida albicans [1], with Nakaseomyces glabratus and in the assay with Candida albicans [2] was > 25 µg/mL in each case.

As to `C[C@@H]1CC[C@H]2[C@H](C(=O)c3c(O)c(C4(O)CCC(=O)CC4O)c[nH]c3=O)[C@H](C)C=C[C@@H]2C1` (stereo partly specified) [DIDYMELLAMIDE D], the MIC with Cryptococcus neoformans, in the assay with Candida albicans [1], with Nakaseomyces glabratus and in the assay with Candida albicans [2] was > 25 µg/mL each time.

The term MIC denotes the lowest concentration found to suppress growth. Read a low MIC as greater potency.
